*1 amine or outer side, *2 acyl side, *3 side chain or, on linkers, in order; H or OH if unused. Where a SMILES comes first, the peptide text is derived from it. Bridges are numbered along the chain shown (N, C = ends). [ ]: non-standard residue; d: D form. The star is where a group is joined. hTyr(3S-OH,4S-OH,3'-OSO3H) = N[C@H](C(=O)O)[C@H](O)[C@@H](O)c1ccc(O)c(OS(=O)(=O)O)c1; Orn(4R-OH,5R-OH) = O=C([C@H](C[C@@H](O)[C@@H](O)N[*:3])N[*:1])[*:2]; Pro(3S-OH,4S-Me) = C[C@H]1CN[C@H](C(=O)O)[C@H]1O; X1 = CCCCCOc1ccc(-c2cc(-c3ccc(C(=O)*)cc3)no2)cc1; Gln(3R-OH) = NC(=O)C[C@@H](O)[C@H](N)C(=O)O; Hyp = O=C(O)[C@@H]1C[C@@H](O)CN1
Experiments:
Assay type in all cases: functional
[1] = system: Alternaria alternata; assay: Antimicrobial activity against Alternaria alternata by broth microdilution method
Summary of the method: (§1)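 Clinical mould isolates, tested by broth microdilution using the AFST-EUCAST reference method for filamentous fungi. For echinocandins, the endpoint was the minimum effective concentration: the lowest drug concentration giving aberrant hyphal growth, read with an inverted microscope.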

[2] = system: Yarrowia lipolytica; assay: Antimicrobial activity against Yarrowia lipolytica by broth microdilution method
[3] = system: Aspergillus sydowii; assay: Antimicrobial activity against Aspergillus sydowii by broth microdilution method; summary of the method: as §1
[4] = system: Aspergillus flavus; assay: Antimicrobial activity against Aspergillus flavus by broth microdilution method; summary of the method: as §1
[5] = system: Torulaspora delbrueckii; assay: Antimicrobial activity against Candida coliculosa by broth microdilution method
Summary of the method: (§2)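 Clinical isolates from human patients, tested by broth microdilution using the AFST-EUCAST reference procedure for fermentative yeasts. The MIC was read per that reference method.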

[6] = system: Acremonium sp.; assay: Antimicrobial activity against Acremonium sp.by broth microdilution method; summary of the method: as §1
[7] = system: Naganishia albida; assay: Antimicrobial activity against Cryptococcus albidus by broth microdilution method
Summary of the method: (§3)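 Clinical isolates of nonfermentative yeasts, tested by broth microdilution following EUCAST recommendations. The only change from that method was a minor modification to improve growth.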

[8] = system: Fusarium reticulatum; assay: Antimicrobial activity against Fusarium reticulatum by broth microdilution method
Summary of the method: (§4)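 Filamentous fungus clinical isolates tested by the AFST-EUCAST reference broth microdilution method for moulds. For echinocandins, the endpoint was the minimum effective concentration: the lowest drug concentration giving aberrant hyphal growth, read with an inverted microscope.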

[9] = system: Aspergillus sclerotiorum; assay: Antimicrobial activity against Aspergillus sclerotiorum by broth microdilution method; summary of the method: as §1
[10] = system: Lecythophora hoffmannii; assay: Antimicrobial activity against Lecythophora hoffmannii by broth microdilution method; settings: Coniochaeta hoffmannii; summary of the method: as §4
[11] = system: Trichosporon asahii; assay: Antimicrobial activity against Trichosporon asahii by broth microdilution method
Summary of the method: (§5)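 Nonfermentative yeast clinical isolates (Rhodotorula, Trichosporon) tested by broth microdilution. The EUCAST yeast recommendations were followed strictly, with one minor modification to improve growth. MIC was read as the endpoint.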

[12] = system: Aspergillus fumigatus; assay: Antimicrobial activity against Aspergillus fumigatus by broth microdilution method; summary of the method: as §1
[13] = system: [Candida] intermedia; assay: Antimicrobial activity against Candida intermedia by broth microdilution method; settings: Sungouiella intermedia; summary of the method: as §2
[14] = system: Trichosporon jirovecii; assay: Antimicrobial activity against Trichosporon jirovecii by broth microdilution method; settings: Cutaneotrichosporon jirovecii; summary of the method: as §5
[15] = system: Penicillium; assay: Antimicrobial activity against Penicillium spp. by broth microdilution method; summary of the method: as §4
[16] = system: Aspergillus ochraceus; assay: Antimicrobial activity against Aspergillus ochraceus by broth microdilution method; summary of the method: as §1
[17] = system: Candida albicans; assay: Antimicrobial activity against Candida albicans by broth microdilution method; summary of the method: as §2
[18] = system: Nakaseomyces glabratus; assay: Antimicrobial activity against Candida glabrata by broth microdilution method; summary of the method: as §2
[19] = system: Trichosporon domesticum; assay: Antimicrobial activity against Trichosporon mycotoxinivorans by broth microdilution method; settings: Apiotrichum domesticum
Summary of the method: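 Spanish human clinical isolates were tested as nonfermentative yeasts by broth microdilution. The method strictly followed the EUCAST recommendations, with a minor modification to improve growth, and the read-out was the MIC.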

[20] = system: Saccharomyces cerevisiae; assay: Antimicrobial activity against Saccharomyces cerevisiae by broth microdilution method
[21] = system: Coprinellus domesticus; assay: Antimicrobial activity against Hormographiella verticillata by broth microdilution method; summary of the method: as §4
[22] = system: Pichia norvegensis; assay: Antimicrobial activity against Candida norvegensis by broth microdilution method; summary of the method: as §2
[23] = system: Trichosporon; assay: Antimicrobial activity against Trichosporon spp. by broth microdilution method; summary of the method: as §5
[24] = system: Paecilomyces lilacinus; assay: Antimicrobial activity against Paecilomyces lilacinus by broth microdilution method; settings: Purpureocillium lilacinum; summary of the method: as §4
[25] = system: Aspergillus terreus; assay: Antimicrobial activity against Aspergillus terreus by broth microdilution method; summary of the method: as §1
[26] = system: [Candida] inconspicua; assay: Antimicrobial activity against Candida inconspicua by broth microdilution method; settings: Pichia inconspicua; summary of the method: as §2
[27] = system: Fennellia nivea; assay: Antimicrobial activity against Aspergillus niveus by broth microdilution method; summary of the method: as §1
[28] = system: Fusarium proliferatum; assay: Antimicrobial activity against Fusarium proliferatum by broth microdilution method; summary of the method: as §1
[29] = system: Mucor; assay: Antimicrobial activity against Mucor spp.by broth microdilution method; summary of the method: as §4
[30] = system: Scedosporium apiospermum; assay: Antimicrobial activity against Scedosporium apiospermum by broth microdilution method; summary of the method: as §4
[31] = system: Trichosporon dermatis; assay: Antimicrobial activity against Trichosporon dermatis by broth microdilution method; settings: Cutaneotrichosporon dermatis; summary of the method: as §5
[32] = system: Candida tropicalis; assay: Antimicrobial activity against Candida tropicalis by broth microdilution method; summary of the method: as §2
[33] = system: Aspergillus; assay: Antimicrobial activity against Aspergillus spp. by broth microdilution method; summary of the method: as §1
[34] = system: Kluyveromyces marxianus; assay: Antimicrobial activity against Candida kefyr by broth microdilution method; summary of the method: as §2
[35] = system: Magnusiomyces capitatus; assay: Antimicrobial activity against Dipodascus capitatus by broth microdilution method
[36] = system: Aspergillus niger; assay: Antimicrobial activity against Aspergillus niger by broth microdilution method; summary of the method: as §1
[37] = system: Diutina rugosa; assay: Antimicrobial activity against Candida rugosa by broth microdilution method; summary of the method: as §2
[38] = system: Paecilomyces variotii; assay: Antimicrobial activity against Paecilomyces variotii by broth microdilution method; summary of the method: as §4
[39] = system: [Candida] zeylanoides; assay: Antimicrobial activity against Candida zeylanoides by broth microdilution method; settings: Dujonia zeylanoides; summary of the method: as §2
[40] = system: Trichoderma; assay: Antimicrobial activity against Trichoderma spp. by broth microdilution method; summary of the method: as §4
[41] = system: Scytalidium hyalinum; assay: Antimicrobial activity against Scytalidium hyalinum by broth microdilution method; settings: Neoscytalidium hyalinum; summary of the method: as §4
[42] = system: Fusarium verticillioides; assay: Antimicrobial activity against Fusarium verticillioides by broth microdilution method; summary of the method: as §4
[43] = system: Papiliotrema laurentii; assay: Antimicrobial activity against Cryptococcus laurentii by broth microdilution method; summary of the method: as §3
[44] = system: Wickerhamomyces anomalus; assay: Antimicrobial activity against Candida pelliculosa by broth microdilution method; settings: Hansenula anomala; summary of the method: as §2

CCCCCOc1ccc(-c2cc(-c3ccc(C(=O)N[C@H]4C[C@@H](O)[C@@H](O)NC(=O)[C@@H]5[C@@H](O)[C@@H](C)CN5C(=O)[C@H]([C@H](O)CC(N)=O)NC(=O)[C@H]([C@H](O)[C@@H](O)c5ccc(O)c(OS(=O)(=O)O)c5)NC(=O)[C@@H]5C[C@@H](O)CN5C(=O)[C@H]([C@@H](C)O)NC4=O)cc3)no2)cc1 [MICAFUNGIN] (X1-[Orn(4R-OH,5R-OH)]T[Hyp][hTyr(3S-OH,4S-OH,3'-OSO3H)][Gln(3R-OH)][Pro(3S-OH,4S-Me)]; lactam 1-C)
0.06 µg/mL: MIC50 [9] | MIC90 [10] | MIC90 [15] | MIC50 [16] | MIC90 [20] | MIC50 [27] | MIC50 [33] | MIC90 [36] | MIC90 [41]
> 16 µg/mL: MIC90 [1] | MIC50 [4] | MIC90 [4] | MIC50 [7] | MIC90 [7] | MIC50 [8] | MIC90 [8] | MIC50 [11] | MIC90 [11] | MIC50 [14] | MIC90 [14] | MIC50 [19] | MIC90 [19] | MIC50 [21] | MIC90 [21] | MIC50 [23] | MIC90 [23] | MIC50 [24] | MIC90 [24] | MIC50 [28] | MIC90 [28] | MIC50 [29] | MIC90 [29] | MIC90 [30] | MIC50 [31] | MIC90 [31] | MIC50 [35] | MIC90 [35] | MIC50 [40] | MIC90 [40] | MIC50 [42] | MIC90 [42] | MIC50 [43] | MIC90 [43]
0.25 µg/mL: MIC50 [1] | MIC90 [6] | MIC90 [9] | MIC90 [16] | MIC90 [27] | MIC90 [33]
0.12 µg/mL: MIC90 [5] | MIC50 [6] | MIC90 [13] | MIC90 [22] | MIC90 [26] | MIC90 [37] | MIC90 [39] | MIC90 [44]
0.03 µg/mL: MIC50 [2] | MIC50 [3] | MIC90 [3] | MIC50 [5] | MIC50 [10] | MIC50 [12] | MIC90 [12] | MIC50 [13] | MIC50 [15] | MIC50 [17] | MIC90 [17] | MIC50 [18] | MIC90 [18] | MIC50 [20] | MIC50 [22] | MIC50 [25] | MIC90 [25] | MIC50 [26] | MIC50 [30] | MIC50 [32] | MIC90 [32] | MIC50 [34] | MIC90 [34] | MIC50 [36] | MIC50 [37] | MIC50 [38] | MIC90 [38] | MIC50 [39] | MIC50 [41] | MIC50 [44]
1 µg/mL: MIC90 [2]
